From publication PMC3787694 (Biochimica et biophysica acta, 2010)
Structures can show the parent of a compound that is named as a salt. Where two headings read alike, the source gives them in different places.

Tests used:
[1] = biological target: human fetal muscle AChR (α1β1γδ) in TE671 cells (Homo sapiens, UniProt P02708+P07510+P11230+Q07001); format: cell-based
[2] = biological target: T1, Torpedo AChR (immobilized) (Tetronarce californica, UniProt P02710+P02712+P02714+P02718); experiment: Thermodynamic parameters by non-linear chromatography; format: binding; conditions: for Ea (drug dissociation): Arrhenius plot; for ΔG^20: Eq. (8), 293K; for ΔH^+: Eq. (10); for ΔH°: van't Hoff 10-25 °C
α3β4 AChR = conditions: cited from earlier work
[3] = biological target: Torpedo AChR ion channel ([3H]ibogaine site) (Tetronarce californica, UniProt P02710+P02712+P02714+P02718); experiment: [3H]ibogaine competition binding to Torpedo AChRs
[4] = biological target: Torpedo AChR ion channel ([3H]18-MC site) (Tetronarce californica, UniProt P02710+P02712+P02714+P02718); format: binding; conditions: for Ki / nH / ΔG: [3H]18-MC; for ΔG: 298K
[5] = biological target: T1, Torpedo AChR (immobilized); experiment: Binding kinetics by non-linear chromatography on CMAC-Torpedo AChR column; conditions: for Kd: Ka; for koff: 20 °C; for ΔG^20: Eq. (4); for kon: kon=koff·Ka
[6] = biological target: Torpedo AChR ion channel ([3H]TCP site) (Tetronarce californica, UniProt P02710+P02712+P02714+P02718); experiment: [3H]TCP competition binding to Torpedo AChRs in different conformational states; conditions: for Ki / nH / ΔG: [3H]TCP; for ΔG: 298K
α4β2 AChR = conditions: read-out: inhibitory potency; cited from earlier work
Torpedo AChR [7] = biological target: T2, Torpedo AChR (Tetronarce californica, UniProt P02710+P02712+P02714+P02718); experiment: Equilibrium binding of [3H]18-MC to Torpedo AChR native membranes
How it was run: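 [3H]18-MC plus unlabelled ligand was added at 0.07–1.2 μM for 2 h at RT, then filtered. Nonspecific binding was measured with 100 μM unlabelled ligand. Kd was taken from the Rosenthal-Scatchard slope and sites/AChR from its x-intercept.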

Torpedo AChR [8] = biological target: T2, Torpedo AChR; experiment: biochemical; format: binding; conditions: for apparent nH: [3H]cytisine binding enhancement; for fractional occupancy (θ): calculated with Eq. (2)
Torpedo AChR [9] = conditions: cited from earlier work
AChR = conditions: cited from earlier work
Torpedo AChR [10] = conditions: cited from earlier work; remark: listed apart in the source
[11] = epibatidine treated column (desensitized state)
[12] = α-BTx treated column (resting state)
[13] = 5 min pre-incubation IC50 comparison

T1 sequence (P02718 22-522): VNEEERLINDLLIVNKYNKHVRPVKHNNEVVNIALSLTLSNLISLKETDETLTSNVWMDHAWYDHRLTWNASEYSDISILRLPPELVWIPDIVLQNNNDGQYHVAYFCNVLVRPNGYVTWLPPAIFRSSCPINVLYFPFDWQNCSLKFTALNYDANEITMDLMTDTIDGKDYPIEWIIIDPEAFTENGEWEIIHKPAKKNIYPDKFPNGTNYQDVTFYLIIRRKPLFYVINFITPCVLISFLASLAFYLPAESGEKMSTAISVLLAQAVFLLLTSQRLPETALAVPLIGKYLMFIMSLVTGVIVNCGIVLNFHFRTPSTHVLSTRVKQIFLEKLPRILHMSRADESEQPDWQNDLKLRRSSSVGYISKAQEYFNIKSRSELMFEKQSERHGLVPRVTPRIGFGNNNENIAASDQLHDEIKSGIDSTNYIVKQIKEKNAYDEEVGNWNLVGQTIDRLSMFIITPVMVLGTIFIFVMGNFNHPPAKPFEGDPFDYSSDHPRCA
T1 sequence (P02712 25-493): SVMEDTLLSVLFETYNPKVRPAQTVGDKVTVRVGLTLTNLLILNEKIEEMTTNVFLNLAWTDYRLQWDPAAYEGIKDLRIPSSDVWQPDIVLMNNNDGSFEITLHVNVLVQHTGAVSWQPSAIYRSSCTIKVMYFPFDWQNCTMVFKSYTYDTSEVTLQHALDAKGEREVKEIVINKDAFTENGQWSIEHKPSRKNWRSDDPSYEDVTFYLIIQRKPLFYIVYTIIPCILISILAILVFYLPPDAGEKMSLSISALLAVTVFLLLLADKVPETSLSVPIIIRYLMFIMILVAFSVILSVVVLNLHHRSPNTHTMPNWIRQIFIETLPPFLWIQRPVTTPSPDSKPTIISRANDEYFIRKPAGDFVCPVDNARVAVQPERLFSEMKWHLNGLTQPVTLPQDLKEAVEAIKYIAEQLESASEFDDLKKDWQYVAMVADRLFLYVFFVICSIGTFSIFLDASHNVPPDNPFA
T1 sequence (P02714 18-506): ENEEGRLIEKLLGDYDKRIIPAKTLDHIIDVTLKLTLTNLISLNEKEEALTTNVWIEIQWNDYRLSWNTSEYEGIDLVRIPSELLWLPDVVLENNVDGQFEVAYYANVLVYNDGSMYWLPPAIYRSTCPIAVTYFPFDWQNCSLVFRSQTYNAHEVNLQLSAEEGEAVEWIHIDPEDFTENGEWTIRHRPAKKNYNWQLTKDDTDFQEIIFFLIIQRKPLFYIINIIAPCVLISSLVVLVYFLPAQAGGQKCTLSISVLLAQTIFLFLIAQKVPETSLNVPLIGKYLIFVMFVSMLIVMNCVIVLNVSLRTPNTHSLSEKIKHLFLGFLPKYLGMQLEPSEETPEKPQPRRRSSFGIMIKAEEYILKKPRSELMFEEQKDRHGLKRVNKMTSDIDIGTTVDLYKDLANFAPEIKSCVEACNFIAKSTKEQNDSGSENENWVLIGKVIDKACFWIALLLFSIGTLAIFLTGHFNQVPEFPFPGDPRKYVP
T1 sequence (P02710 25-461): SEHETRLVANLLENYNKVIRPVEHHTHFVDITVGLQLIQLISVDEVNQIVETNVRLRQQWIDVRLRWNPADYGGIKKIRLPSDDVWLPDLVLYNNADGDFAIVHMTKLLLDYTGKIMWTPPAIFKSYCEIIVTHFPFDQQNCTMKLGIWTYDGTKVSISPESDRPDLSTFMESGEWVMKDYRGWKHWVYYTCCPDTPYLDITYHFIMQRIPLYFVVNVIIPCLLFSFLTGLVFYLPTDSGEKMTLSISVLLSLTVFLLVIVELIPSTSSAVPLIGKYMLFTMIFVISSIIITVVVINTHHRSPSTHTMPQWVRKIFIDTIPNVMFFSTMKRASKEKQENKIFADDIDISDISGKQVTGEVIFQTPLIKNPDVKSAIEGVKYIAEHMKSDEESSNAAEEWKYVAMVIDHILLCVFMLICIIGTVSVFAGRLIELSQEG
Sequence of Torpedo AChR ion channel ([3H]TCP site) (P02710 25-461): as above
Sequence of Torpedo AChR ion channel ([3H]TCP site) (P02712 25-493): as the sequence (P02712 25-493) above
Sequence of Torpedo AChR ion channel ([3H]TCP site) (P02714 18-506): as the sequence (P02714 18-506) above
Sequence of Torpedo AChR ion channel ([3H]TCP site) (P02718 22-522): as the sequence (P02718 22-522) above
Sequence of Torpedo AChR ion channel ([3H]18-MC site) (P02710 25-461): as the sequence (P02710 25-461) above
Sequence of Torpedo AChR ion channel ([3H]18-MC site) (P02712 25-493): as the sequence (P02712 25-493) above
Sequence of Torpedo AChR ion channel ([3H]18-MC site) (P02714 18-506): as the sequence (P02714 18-506) above
Sequence of Torpedo AChR ion channel ([3H]18-MC site) (P02718 22-522): as the sequence (P02718 22-522) above
T2 sequence (P02710 25-461): as the sequence (P02710 25-461) above
T2 sequence (P02712 25-493): as the sequence (P02712 25-493) above
T2 sequence (P02714 18-506): as the sequence (P02714 18-506) above
T2 sequence (P02718 22-522): as the sequence (P02718 22-522) above
Sequence of Torpedo AChR ion channel ([3H]ibogaine site) (P02710 25-461): as the sequence (P02710 25-461) above
Sequence of Torpedo AChR ion channel ([3H]ibogaine site) (P02712 25-493): as the sequence (P02712 25-493) above
Sequence of Torpedo AChR ion channel ([3H]ibogaine site) (P02714 18-506): as the sequence (P02714 18-506) above
Sequence of Torpedo AChR ion channel ([3H]ibogaine site) (P02718 22-522): as the sequence (P02718 22-522) above
Sequence of human fetal muscle AChR (α1β1γδ) in TE671 cells (P02708 21-457): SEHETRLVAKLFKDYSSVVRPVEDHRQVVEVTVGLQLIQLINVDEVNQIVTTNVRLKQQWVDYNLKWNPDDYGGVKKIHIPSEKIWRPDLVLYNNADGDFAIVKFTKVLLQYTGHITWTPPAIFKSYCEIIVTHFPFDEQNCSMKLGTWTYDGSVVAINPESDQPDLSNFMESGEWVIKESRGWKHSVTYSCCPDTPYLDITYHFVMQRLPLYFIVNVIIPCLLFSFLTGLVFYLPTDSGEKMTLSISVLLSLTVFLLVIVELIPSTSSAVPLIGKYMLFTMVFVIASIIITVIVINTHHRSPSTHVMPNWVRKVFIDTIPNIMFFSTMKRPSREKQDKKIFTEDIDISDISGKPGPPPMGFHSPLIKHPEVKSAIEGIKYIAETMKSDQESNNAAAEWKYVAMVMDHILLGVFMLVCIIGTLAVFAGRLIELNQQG
Sequence of human fetal muscle AChR (α1β1γδ) in TE671 cells (Q07001 22-517): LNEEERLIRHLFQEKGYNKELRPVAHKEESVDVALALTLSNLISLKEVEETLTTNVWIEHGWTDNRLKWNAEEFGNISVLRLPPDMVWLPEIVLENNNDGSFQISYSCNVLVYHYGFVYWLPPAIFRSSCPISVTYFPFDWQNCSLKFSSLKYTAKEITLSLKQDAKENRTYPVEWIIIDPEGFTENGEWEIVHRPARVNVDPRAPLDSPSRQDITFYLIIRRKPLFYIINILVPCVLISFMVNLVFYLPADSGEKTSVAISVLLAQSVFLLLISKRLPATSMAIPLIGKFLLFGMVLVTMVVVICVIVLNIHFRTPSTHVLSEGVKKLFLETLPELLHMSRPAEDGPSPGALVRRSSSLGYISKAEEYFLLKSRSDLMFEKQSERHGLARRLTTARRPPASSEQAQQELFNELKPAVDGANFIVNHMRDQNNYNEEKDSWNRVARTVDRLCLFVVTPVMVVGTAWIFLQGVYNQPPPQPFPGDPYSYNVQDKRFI
Sequence of human fetal muscle AChR (α1β1γδ) in TE671 cells (P11230 24-501): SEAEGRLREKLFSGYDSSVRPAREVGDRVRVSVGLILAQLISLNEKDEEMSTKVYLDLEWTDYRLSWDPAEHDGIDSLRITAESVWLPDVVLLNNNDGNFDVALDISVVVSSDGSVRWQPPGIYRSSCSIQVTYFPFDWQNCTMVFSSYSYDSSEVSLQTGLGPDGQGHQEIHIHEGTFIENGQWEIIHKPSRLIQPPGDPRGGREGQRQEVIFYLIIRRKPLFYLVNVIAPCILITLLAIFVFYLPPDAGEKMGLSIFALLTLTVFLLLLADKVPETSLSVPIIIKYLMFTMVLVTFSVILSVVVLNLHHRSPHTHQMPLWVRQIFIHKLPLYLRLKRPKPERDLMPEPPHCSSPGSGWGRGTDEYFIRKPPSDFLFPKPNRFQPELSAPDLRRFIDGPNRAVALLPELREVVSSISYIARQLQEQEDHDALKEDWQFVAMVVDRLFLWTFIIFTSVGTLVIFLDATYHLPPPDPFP
Sequence of human fetal muscle AChR (α1β1γδ) in TE671 cells (P07510 23-517): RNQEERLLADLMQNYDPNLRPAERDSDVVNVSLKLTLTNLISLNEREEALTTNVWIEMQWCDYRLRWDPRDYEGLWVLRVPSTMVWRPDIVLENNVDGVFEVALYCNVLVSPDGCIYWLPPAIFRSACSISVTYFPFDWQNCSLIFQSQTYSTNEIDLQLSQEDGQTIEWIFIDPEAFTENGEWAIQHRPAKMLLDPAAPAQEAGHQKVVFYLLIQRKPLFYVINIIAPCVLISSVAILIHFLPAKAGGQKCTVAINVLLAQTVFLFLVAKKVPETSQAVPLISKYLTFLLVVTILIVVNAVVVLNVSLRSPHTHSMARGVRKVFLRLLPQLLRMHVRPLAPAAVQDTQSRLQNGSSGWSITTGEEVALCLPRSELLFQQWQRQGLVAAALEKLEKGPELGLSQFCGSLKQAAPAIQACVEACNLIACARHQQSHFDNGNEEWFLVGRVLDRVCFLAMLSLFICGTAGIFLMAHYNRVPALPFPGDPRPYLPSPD

For `Clc1ccc(C2CC3CCC2N3)cn1` (racemic) [(±)-epibatidine, reference compound], the nH of activation ([1]; agonist activation) was 1.23 ±0.06.

For `COCC[C@H]1CC2CN3CCc4c([nH]c5ccccc45)[C@](C(=O)OC)(C2)[C@H]13` [18-MC, 18-methoxycoronaridine], the “enthalpic contribution relative to the entropic contribution” value ([2]; desensitized AChR) was “more than 2 fold”, the “−TΔS°” value [2, 11] was -2.68 ± 0.287 kcal/mol and the “Ea (drug dissociation)” value [2, 11] was 5.35 ± 0.359 kcal/mol. For the same molecule, the “ΔG^20” value [2, 11] was -8.68 ± 0.335 kcal/mol, the “ΔH^+” value [2, 11] was 4.78 ± 0.359 kcal/mol and the “ΔH°” value [2, 11] was -5.98 ± 0.263 kcal/mol. The “−TΔS°” value [2, 12] was -3.7 ± 0.263 kcal/mol, the “Ea (drug dissociation)” value [2, 12] was 3.92 ± 0.17 kcal/mol and the “ΔG^20” value [2, 12] was -8.13 ± 0.335 kcal/mol. For the same molecule, the “ΔH^+” value [2, 12] was 3.32 ± 0.17 kcal/mol, the “ΔH°” value [2, 12] was -4.42 ± 0.263 kcal/mol and the IC50 (α3β4 AChR) was 0.75 to 0.9 µM. For the same molecule, the Ki [3] was 0.61 ± 0.08 µM, the nH ([3]; [3H]ibogaine, desensitized/CCh-bound state) was 1.02 ±0.13 and the ΔG ([3]; [3H]ibogaine, desensitized/CCh-bound state, 298K) was -8.48 ± 0.072 kcal/mol. The “inhibition of the specific binding of [3H]ibogaine” value ([3]; both conformational states (so in the source)) was about 100%, the “increase of potency by longer pre-incubation periods” value ([1]; 4 or 24 h vs 5 min pre-incubation) was about 2 fold and the “fold more potent than PCP” value [1, 13] was about 4 fold. For the same molecule, the “fold more potent than ibogaine” value [1, 13] was about 2 fold, the “nH (Hill coefficient)” value ([1]; pre-incubation 5 min) was 1.56 ±0.15 and the “nH (Hill coefficient)” value ([1]; pre-incubation 240 min) was 1.90 ±0.20. For the same molecule, the “nH (Hill coefficient)” value ([1]; pre-incubation 1440 min) was 1.61 ±0.13, the “manner of inhibition of hα1β1γδ AChR” value ([1]; pre-treatment with 1, 10 and 100 μM) was “dose dependent and noncompetitive manner” and the Ki ([4]; desensitized/CCh-bound state) was 0.47 ± 0.03 µM. For the same molecule, the Ki ([4]; resting/α-BTx-bound state) was 1 ± 0.1 µM, the “fold higher affinity for the desensitized AChR compared to the resting AChR” value ([4]; [3H]18-MC competition) was about 2 fold and the nH ([4]; desensitized/CCh-bound state) was 1.02 ±0.06. It also gave a ΔG ([4]; desensitized/CCh-bound state) of -8.63 ± 0.048 kcal/mol, a nH ([4]; resting/α-BTx-bound state) of 0.70 ± 0.05 and a ΔG ([4]; resting/α-BTx-bound state) of -8.2 ± 0.072 kcal/mol. For the same molecule, the Kd [5, 11] was 0.337 µM, the Kd [5, 12] was 0.885 µM and the koff [5, 11] was 0.077 ± 0.001 s⁻¹. For the same molecule, the “ΔG^20” value [5, 11] was -8.68 ± 0.024 kcal/mol, the kon [5, 11] was 228000 ± 3000 M⁻¹ s⁻¹ and the koff [5, 12] was 0.109 ± 0.005 s⁻¹. For the same molecule, the “ΔG^20” value [5, 12] was -8.1 ± 0.024 kcal/mol, the kon [5, 12] was 123000 ± 2000 M⁻¹ s⁻¹ and the Ki ([6]; desensitized/CCh-bound state) was 0.17 ± 0.01 µM. The Ki ([6]; resting/α-BTx-bound state) was 1.4 ± 0.1 µM, the “fold higher affinity in the desensitized AChR than in the resting AChR” value ([6]; [3H]TCP binding site) was about 8 fold and the nH ([6]; desensitized/CCh-bound state) was 1.11 ±0.07. It also gave a ΔG ([6]; desensitized/CCh-bound state) of -9.23 ± 0.024 kcal/mol, a nH ([6]; resting/α-BTx-bound state) of 0.89 ± 0.06 and a ΔG ([6]; resting/α-BTx-bound state) of -7.98 ± 0.048 kcal/mol. For the same molecule, the “inhibition of the specific binding of [3H]TCP” value ([6]; both conformational states) was about 100%, the IC50 (α4β2 AChR) was over 20 µM and the Kd (Torpedo AChR [7]) was 0.23 ± 0.04 µM. The EC50 (Torpedo AChR [8]) was 0.3 ± 0.1 µM, the “fold more potent than ibogaine to induce AChR desensitization” value (Torpedo AChR [8]) was about 90 fold and the “apparent nH” value (Torpedo AChR [8]) was 0.81±0.20.

In the case of `c1ccc(C2(N3CCCCC3)CCCCC2)cc1` [PCP, phencyclidine], the “nH (Hill coefficient)” value ([1]; pre-incubation 5 min) is reported as 2.30 ±0.04, the Ki ([4]; desensitized/CCh-bound state) is reported as 0.41 ± 0.03 µM and the Ki ([4]; resting/α-BTx-bound state) is reported as 0.73 ± 0.05 µM. It also gave a nH ([4]; desensitized/CCh-bound state) of 0.76 ± 0.03, a ΔG ([4]; desensitized/CCh-bound state) of -8.7 ± 0.024 kcal/mol and a nH ([4]; resting/α-BTx-bound state) of 0.88 ± 0.05. For the same molecule, the ΔG ([4]; resting/α-BTx-bound state) was -8.37 ± 0.048 kcal/mol and the “inhibition of the specific binding of [3H]18-MC” value ([4]; both conformational states) was about 100%.

For `c1csc(C2(N3CCCCC3)CCCCC2)c1` [[^3H]TCP, [Piperidyl-3,4-^3H(N)]-(N-(1-(2 thienyl)cyclohexyl)-3,4-piperidine)], the Kd (Torpedo AChR [9]; desensitized state) is listed as 0.25 µM and the Kd (Torpedo AChR [9]; resting state) is listed as 0.83 µM.

With `[3H]c1cc([3H])c(=O)n2c1[C@H]1CNC[C@H](C1)C2` [[^3H]cytisine, [^3H]cytisine hydrochloride, reference compound] the “fractional occupancy (θ)” value (Torpedo AChR [8]; bound to the desensitized AChR, 7.7 nM) was about 0.017% and the “fractional occupancy (θ)” value (Torpedo AChR [8]; bound to the resting AChR, nH = 1, 7.7 nM) was about 0.005%.

For `O=c1cccc2n1C[C@@H]1CNC[C@H]2C1` [cytisine], the Ki (AChR; desensitized state) is listed as 0.45 µM and the Ki (AChR; resting state) is listed as 1.6 µM.

“[^3H]18-Methoxycoronaridine [[^3H]18-MC]” gave a stoichiometric ratio (Torpedo AChR [7]; desensitized/CCh-bound state) of 0.86 ± 0.13 binding sites/AChR and a Kd (Torpedo AChR [7]; desensitized/CCh-bound state (1 mM CCh), Rosenthal-Scatchard plot) of 0.23 µM.

In the case of [^3H]Ibogaine, the Kd (Torpedo AChR [10]) is listed as 5.4 µM.

In the case of ibogaine, the IC50 (α3β4 AChR) is given as 0.22 µM, the “nH (Hill coefficient)” value ([1]; pre-incubation 5 min) is given as 2.00 ±0.29 and the nH ([4]; desensitized/CCh-bound state) is given as 1.11 ±0.07. It also gave a ΔG ([4]; desensitized/CCh-bound state) of -6.86 ± 0.048 kcal/mol, a nH ([4]; resting/α-BTx-bound state) of 1.04 ±0.08 and a ΔG ([4]; resting/α-BTx-bound state) of -6.76 ± 0.048 kcal/mol. The “apparent nH” value (Torpedo AChR [8]) was 0.99±0.22.
